Measurements published in the RNAGym collection of RNA variant scans (doi:10.1002/anie.201605470).

B1: Osa-1-4 twister ribozyme (parent)
chain: CCGCCUAACACUGCCAAUGCCGGUCCCAAGCCCGGAUAAAAGUGGAGGGGGCGG

Variants of: B1
Experiment: self-cleavage, relative activity (ratio to wild type); higher = more cleavage; co-transcriptional
How it was run: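 Values are relative activity: the fraction cleaved, normalised to wild type. A doped DNA template for a 54-nucleotide twister ribozyme from Oryza sativa had 97 % wild-type base and 1 % of each other base at the 48 positions downstream of the cleavage site. The RNA was transcribed in vitro for 2 h at 37 °C so that it could cleave itself co-transcriptionally, then sequenced deeply, with cleavage status scored from the presence or absence of upstream sequence in reads.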

Variant	self-cleavage
A8G G22A	0.2
A8C G23A	0.08
A8C G23C	0.02
A8C G23U	0.07
A8C G13A	0.03
A8C G13C	0.07
A8C G13U	0.01
A8C G50C	0.08
A8C G50A	0.06
A8C G50U	0.08
A8C G44A	0.07
A8C G44U	0.08
A8C G44C	0.07
A8C G42C	0.04
A8C G42A	0.06
A8C G42U	0.04
A8C U18C	0.08
A8C U18G	0.17
A8C U18A	0.07
A8G C31U	0.1
A8G C31G	0.08
A8G C31A	0.03
A7U U24C	0.04
A7U U24G	0.02

Variant	self-cleavage
A7U U24A	0.06
A8C G54C	0.06
A8C G54U	0.11
A8C G54A	0.09
A8C G45C	0.02
A8C G45U	0.04
A8C G45A	0.04
A7U U43G	0.07
A7U U43C	0.07
A7U U43A	0.08
A8C G19A	0.07
A8C G19U	0.06
A8C G19C	0.08
A8C C26U	0.06
A8C C26A	0.03
A8C C26G	0.02
A8G C15G	0.29
A8G C15U	0.13
A8G C15A	0.12
A8G C11A	0.15
A8G C11G	0.17
A8G C11U	0.19
A7U U37C	0.08
A7U U37A	0.07

Variant	self-cleavage
A7U U37G	0.1
A8C U43G	0.08
A8C U43C	0.08
A8C U43A	0.08
A8C G35C	0.08
A8C G35U	0.09
A8C G35A	0.08
A8C G48C	0.02
A8C G48A	0.02
A8C G48U	0.03
A8C U37C	0.07
A8C U37A	0.06
A8C U37G	0.1
A8G G19U	0.1
A8G G19A	0.15
A8G G19C	0.07
A8C C31A	0.01
A8C C31G	0.02
A8C C31U	0.05
A8C G30A	0.01
A8C G30U	0.01
A8C G30C	0.03
A8C G47C	0.03
A8C G47U	0.04

Variant	self-cleavage
A8C G47A	0.04
A8C U24A	0.03
A8C U24C	0.08
A8C U24G	0.01
A8G C33G	0.07
A8G C33A	0.1
A8G C33U	0.21
A8G C32A	0.05
A8G C32G	0.13
A8G C32U	0.07
A8C C14G	0.03
A8C C14U	0.05
A8C C14A	0.04
A8G G13C	0.03
A8G G13A	0.1
A8G G13U	0.03
A8G C25U	0.16
A8G C25A	0.08
A8G C25G	0.08
A8C G22U	0.07
A8C G22C	0.03
A8C G22A	0.09
A8C G51A	0.06
A8C G51U	0.05

Variant	self-cleavage
A8C G51C	0.03
A8G C14U	0.14
A8G C14A	0.07
A8G C14G	0.1
A8C C9U	0.01
A8C C9G	0.05
A8C C9A	0.1
A8C C27G	0.03
A8C C27A	0.13
A8C C27U	0.04
A8G C9A	0.13
A8G C9G	0.2
A8G C9U	0.1
A8C C11U	0.09
A8C C11G	0.06
A8C C11A	0.1
A8C C33A	0.06
A8C C33G	0.03
A8C C33U	0.06
A8C G49C	0.02
A8C G49U	0.03
A8C G49A	0.02
A7U U18C	0.08
A7U U18G	0.11

Variant	self-cleavage
A7U U18A	0.11
A8G C20A	0.49
A8G C20U	0.58
A8G C20G	0.09
A8C G53A	0.07
A8C G53C	0.02
A8C G53U	0.06
A8G C27A	0.14
A8G C27U	0.11
A8G C27G	0.11
A8G C21G	0.09
A8G C21U	0.38
A8G C21A	0.14
A8C C15A	0.21
A8C C15G	0.05
A8C C15U	0.04
A8C U12A	0.06
A8C U12G	0.16
A8C U12C	0.07
A8G C26U	0.18
A8G C26A	0.04
A8G C26G	0.27
A8C C52G	0.15
A8C C52A	0.12

Variant	self-cleavage
A8C C52U	0.09
A8C C21U	0.06
A8C C21A	0.09
A8C C21G	0.05
A8C C25U	0.07
A8C C25A	0.05
A8C C25G	0.03
A7U U12C	0.1
A7U U12G	0.06
A8C G34C	0.06
A8C G34A	0.07
A8C G34U	0.07
A8C C20U	0.09
A8C C20A	0.08
A8C C20G	0.03
A8C C32G	0.03
A8C C32A	0.04
A8C C32U	0.02
A8G C52G	0.58
A8G C52A	0.44
A8G C52U	0.73
A8C	0.07
A8G	0.71
